Scp1 inh: Scp-1 (human) phosphatase inhibition; Recombinant Scp1, phosphopeptide, malachite green phosphate absorbance; inhibition, % at 20 µM; AID 493091; 0.88% of 340,000 active;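 active = inhibition above about 50% at 20 µM, limit read from the data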
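Test system: SCP-1 phosphatase catalytic domain, residues 76-261 | Compound dosing: One concentration, 20 µM, with 1.0% DMSO | Schedule: 45 min room-temperature reaction, 5 min colour, 30 min stabiliser | Detection: Absorbance at 630 nm | Read-out basis: % inhibition of SCP-1 phosphate liberation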
Rpn11 inh: Rpn11 (human) deubiquitinase inhibition; O00487; human 26S proteasome, Ub4-pepOG fluorescence polarization; 20S core pre-blocked with epoxomicin; inhibition, % at 20 µM; 0.59% of 360,000 active;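 active = inhibition at 20 µM, scaled to each plate's controls, above about 33%, limit read from the data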
DNMT1 block: DNMT1 (human) enzyme inhibition; AID 588458; 0.83% of 360,000 active; inhibition (reported as % activation of signal), % at 10 µM; P26358; DNMT1 molecular beacon, Hinp1I cleavage, fluorescence; in the data active = inhibition above about 50%
Target sequence (P26358 504-1616 limits assumed): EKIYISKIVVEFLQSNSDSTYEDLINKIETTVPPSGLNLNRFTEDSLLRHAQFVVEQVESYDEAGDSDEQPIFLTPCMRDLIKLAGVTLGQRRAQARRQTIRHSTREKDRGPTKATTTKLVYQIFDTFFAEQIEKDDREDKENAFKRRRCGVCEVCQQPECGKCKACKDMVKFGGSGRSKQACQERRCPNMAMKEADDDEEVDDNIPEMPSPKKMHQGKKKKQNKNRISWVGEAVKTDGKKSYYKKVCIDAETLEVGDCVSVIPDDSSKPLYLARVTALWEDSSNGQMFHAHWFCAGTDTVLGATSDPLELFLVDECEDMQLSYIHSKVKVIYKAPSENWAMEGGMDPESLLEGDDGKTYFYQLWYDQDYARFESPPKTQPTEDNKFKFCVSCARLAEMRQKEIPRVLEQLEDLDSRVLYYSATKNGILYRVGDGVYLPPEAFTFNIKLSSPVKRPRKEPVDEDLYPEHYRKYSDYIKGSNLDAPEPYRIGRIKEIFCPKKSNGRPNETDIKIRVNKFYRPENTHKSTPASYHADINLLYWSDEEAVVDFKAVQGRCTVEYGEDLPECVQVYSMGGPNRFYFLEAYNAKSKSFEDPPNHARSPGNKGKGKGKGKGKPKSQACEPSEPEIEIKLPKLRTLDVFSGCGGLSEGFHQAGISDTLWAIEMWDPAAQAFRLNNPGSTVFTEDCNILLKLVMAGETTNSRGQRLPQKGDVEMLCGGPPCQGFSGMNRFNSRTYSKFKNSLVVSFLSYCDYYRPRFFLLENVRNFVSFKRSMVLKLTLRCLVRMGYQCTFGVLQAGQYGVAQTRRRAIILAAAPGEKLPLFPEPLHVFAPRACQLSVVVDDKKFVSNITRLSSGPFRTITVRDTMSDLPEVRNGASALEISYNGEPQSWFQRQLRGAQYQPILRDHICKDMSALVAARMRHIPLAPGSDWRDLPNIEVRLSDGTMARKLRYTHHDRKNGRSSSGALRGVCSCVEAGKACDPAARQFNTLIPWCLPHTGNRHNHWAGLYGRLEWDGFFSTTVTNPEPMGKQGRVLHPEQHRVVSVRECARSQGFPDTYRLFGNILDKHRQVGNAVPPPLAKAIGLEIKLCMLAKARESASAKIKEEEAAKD
LMPTP inh: blocks human LMPTP phosphatase; P24666; inhibition, % at 20 µM; 0.22% of 360,000 active; recombinant LMPTP-A, OMFP fluorogenic substrate, fluorescence intensity;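 active = compounds that cut the enzyme signal by at least half of the control window in the single-dose screen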
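Test system: LMPTP-A, protein tyrosine phosphatase of low molecular weight; Input: 0.625 nM enzyme; Incubation: 50 min dark incubation at room temperature; Signal: endpoint fluorescence intensity from OMFP dephosphorylation; Read-out basis: % inhibition versus control wells.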
SUMO1-SIM PPI: alters human SUMO1 binding to SIM partners; P63165; SUMO1 binding to a labelled peptide, TR-FRET, 1 h; inhibition, % at 20 µM; 0.33% of 360,000 active; AID 602429; in the data active = inhibition above about 37%
STEP inh: inhibitors of human striatal-enriched phosphatase STEP; recombinant STEP, OMFP fluorogenic substrate, fluorescence; P54829; 0.25% of 360,000 active; inhibition, % at 20 µM;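 active = inhibition at 20 µM, scaled per plate between control wells, above about 37%, limit read from the data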
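material = STEP tyrosine phosphatase | reagent = fluorogenic phosphatase substrate OMFP at 25 µM final | doses = single compound dose of 20 µM, 1% DMSO final | schedule = 20 min reaction, room temperature, in the dark | measured by = fluorescence, 480/540 nm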
DNMT1 inh conf: DNMT1 inhibition confirmation, single concentration | 8% of 2,300 active | AID 602385 | shares compounds with DNMT1 block | inhibition, % at 10 µM | DNMT1 molecular beacon HinP1I cleavage, fluorescence;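 active = average inhibition of at least 30% in the single-concentration confirmation test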
Beacon interf: beacon fluorescence artifact counter-screen. shares compounds with DNMT1 block. DNMT1 molecular beacon spectral interference counterscreen, fluorescence 485/520. activation (fluorescence interference), % at 10 µM. 1% of 2,300 active;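 active = activation of at least 30% at 10 µM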;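 note: DNMT1 catalytic domain with a HinP1I cleavage step and a FAM/dabcyl DNA beacon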
Numbers stand for hits; - = inactive; . = no result given. Compounds with a hit are over-represented: about 2.3% of the library has one in this group of screens.

SMILES	Scp1 inh	Rpn11 inh	DNMT1 block	LMPTP inh	SUMO1-SIM PPI	STEP inh	DNMT1 inh conf	Beacon interf
COC(=O)C[C@H]1C[C@H]2c3cc(NS(=O)(=O)c4ccc(OC)cc4)ccc3O[C@H]2[C@H](CO)O1	.	-	-	-	-	-	.	.
CC(C)c1nnc(NC(=O)c2ccc3c(c2)OCO3)s1	-	-	-	-	-	-	.	.
O=C(COc1ccc(Cl)cc1Cl)NN=C1c2ccccc2-c2ccccc21	-	-	87.3	-	-	-	-	-
O=C1NC(Cc2ccc(O)cc2)c2nc3ccc(Br)cc3c(=O)n2-c2ncccc21 (centres undefined)	.	-	-	-	-	-	.	.
Clc1cccc(-c2nc(NCc3cccnc3)c3ccccc3n2)c1	-	-	-	-	-	-	.	.
Cc1ccc(-c2cc(C(F)F)n3ncc(C(=O)NCc4ccco4)c3n2)cc1	-	-	76	-	-	-	-	-
COCCCNc1nccn2ccnc12	.	-	-	-	-	-	.	.
O=C(N/N=C/c1cc(Br)c(Br)o1)C(O)c1ccccc1 (centres undefined)	-	-	76.8	-	-	-	-	-
COc1cc(OC)c2ccc(=O)oc2c1C(CC(=O)N1CCCC1)c1ccc2c(c1)OCO2 (centres undefined)	-	-	72.2	-	-	-	-	-
CCOc1ccc2ccccc2c1CNc1nnnn1CC	-	-	92	-	-	-	-	-
N#Cc1nc(-c2ccc(OCc3ccc(Cl)cc3)cc2)oc1N1CCC(C(N)=O)CC1	-	-	67.1	-	71.4	-	-	-
COc1cc(C(=O)Nc2ccc(Nc3ccccc3)cc2)cc(OC)c1OC	-	-	-	-	-	-	.	.
Clc1ccc(-c2cc3nc(NCc4cccc(Cl)c4)ccn3n2)cc1	.	-	79	-	-	-	-	-
O=C(Nc1cccc(S(=O)(=O)N2CCCC2)c1)c1ccc2c(c1)OCO2	-	-	95	-	-	-	-	-
COc1ccccc1C(=O)NC(=S)Nc1ccc(N2CCCC2)cc1	-	-	68.1	-	-	-	-	-
COc1ccccc1CC1S/C(=N/N=C/c2ccco2)NC1=O (centres undefined)	-	-	-	-	-	-	.	.
O=C(Nc1ccc(N2CCCC2)cc1)c1ccc(Br)o1	-	-	81.3	-	-	-	-	-
O=C(CSc1nnc(NC(=O)c2c(F)cccc2F)s1)NC1CCCCC1	-	-	-	-	-	-	.	.
CCOc1cc(C(=O)OCC(=O)N(C)c2ccccc2)cc(OCC)c1OCC	-	-	-	-	-	-	.	.
CC(=O)Nc1ccc(SCC(=O)c2cc(C)ccc2C)cc1	-	-	86.4	-	-	-	-	-
CCN(CC)c1ccc2cc(-c3nc4ccccc4n3C)c(=O)oc2c1	-	-	-	-	-	-	.	.
Cc1c2cnn(CC(=O)NCCN3CCOCC3)c(=O)c2c(C)n1Cc1ccccc1F	-	-	-	-	-	-	.	.
O=C(c1ccc(Cl)c(S(=O)(=O)N2CCOCC2)c1)N1CCCCCC1	-	-	-	-	-	-	.	.
COc1ccccc1/C=C/C=N/NC(=O)c1cc(-c2ccco2)[nH]n1	-	-	61.4	67.4	-	-	-	-
O=C(NNc1cc(N2CCCC2)nc(N2CCCC2)n1)c1ccc([N+](=O)[O-])cc1	-	-	55.6	-	37.1	-	-	-
NC(=O)c1ccc(NC(=O)c2ccc3c(c2)CCN3S(=O)(=O)c2ccccc2)cc1	-	-	-	-	-	-	.	.
CCN(CC(=O)Nc1cc(Cl)cc(Cl)c1)CC(=O)NC1CCS(=O)(=O)C1 (centres undefined)	-	-	-	-	-	-	.	.

Source: PubChem (Sanford-Burnham Center for Chemical Genomics)
